Data published in ChEMBL document CHEMBL4014343 (J Med Chem, 2017).
Active and inactive are the calls of the source. No cut-off for these calls is given here.

Columns and labels:
[1] = tested on: MCF7; assay: Induction of apoptosis in human MCF7 cells at 0.5 uM after 24 hrs by Annexin V-FITC/propidium iodide staining based FACS analysis; assay type: functional, cell-based
Method in brief: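 MCF7 grown 24 h in DMEM/10% FBS/1% PS, exposed 24 h, pelleted, stained with FITC-annexin V in HEPES binding buffer (pH 7.4, 1.8 mM CaCl2) 15 min dark at rt, then PI 10 min, analysed by flow cytometry; bortezomib positive control.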

[2] = tested on: RXF 393; assay: Growth inhibition of human RXF393 cells incubated for 48 hrs by sulforhodamine B assay; assay type: functional, cell-based
[3] = target: Fibroblast growth factor receptor 1 (Homo sapiens) (UniProt P11362); assay: Inhibition of human N-terminal GST/His6-tagged FGFR1 (G400 to R820 residues) expressed in baculovirus infected sf9 cells at 1 uM using Poly(Glu,Tyr)4:1 as substrate by filter binding assay
Method in brief: (§1)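 Single-point profiling at 1 μM in a 22-kinase panel, performed externally by ProQinase; activity read as residual percent of control.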

[4] = target: CDK2/Cyclin A2 (Homo sapiens) (UniProt P24941+P20248); assay: Inhibition of recombinant human N-terminal GST-tagged CDK2 (M1 to L298 residues)/Cyclin A2 (M1 to L432 residues) expressed in baculovirus infected sf9 cells at 1 uM using Histone H1 as substrate by filter binding assay; method in brief: as §1
[5] = tested on: NCI-H322M; assay: Growth inhibition of human NCI-H322M cells incubated for 48 hrs by sulforhodamine B assay; assay type: functional, cell-based
[6] = tested on: HL-60(TB); assay: Growth inhibition of human HL-60(TB) cells incubated for 48 hrs by sulforhodamine B assay; assay type: functional, cell-based
[7] = tested on: SF-539; assay: Growth inhibition of human SF539 cells incubated for 48 hrs by sulforhodamine B assay; assay type: functional, cell-based
[8] = target: Aurora kinase B (Homo sapiens) (UniProt Q96GD4); assay: Inhibition of human N-terminal GST/His6-tagged Aurora B (A2 to A344 residues) expressed in sf9 cells at 1 uM using tetra(LRRLSLG) as substrate by filter binding assay; method in brief: as §1
[9] = target: Serine/threonine-protein kinase Chk2 (Homo sapiens) (UniProt O96017); assay: Inhibition of CHK2 (unknown origin) at 1 uM; method in brief: as §1
[10] = target: T1, Insulin-like growth factor 1 receptor (Homo sapiens, UniProt P08069); assay: Inhibition of recombinant human N-terminal GST/His6-tagged IGF1R (M954 to C1367 residues) expressed in sf9 cells assessed as residual activity at 1 uM using Poly(Glu,Tyr)4:1 as substrate by filter binding assay relative to control; method in brief: as §1
[11] = target: Cyclin-dependent kinase 1/cyclin B1 (Homo sapiens) (UniProt P06493+P14635); assay: Inhibition of recombinant human N-terminal GST/His6-tagged CDK1 (M1 to M297 residues)/Cyclin B1 (M1 to V433 residues) expressed in sf9 cells at 1 uM using RB-CTF as substrate by filter binding assay; method in brief: as §1
[12] = tested on: 786-0; assay: Growth inhibition of human 786-0 cells incubated for 48 hrs by sulforhodamine B assay; assay type: functional, cell-based
[13] = tested on: SNB-19; assay: Growth inhibition of human SNB19 cells incubated for 48 hrs by sulforhodamine B assay; assay type: functional, cell-based
[14] = tested on: SW-620; assay: Growth inhibition of human SW620 cells incubated for 48 hrs by sulforhodamine B assay; assay type: functional, cell-based
Method in brief: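 NCI-60 panel growth inhibition, run by the U.S. National Cancer Institute; GI50 values are means of two test series.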

[15] = tested on: OVCAR-3; assay: Growth inhibition of human OVCAR3 cells incubated for 48 hrs by sulforhodamine B assay; assay type: functional, cell-based
[16] = tested on: OVCAR-8; assay: Growth inhibition of human OVCAR8 cells incubated for 48 hrs by sulforhodamine B assay; assay type: functional, cell-based
[17] = target: T2, Aurora kinase A (Homo sapiens) (UniProt O14965); assay: Inhibition of human N-terminal GST/His6-tagged Aurora A (M1 to S403 residues) expressed in baculovirus infected sf9 cells at 1 uM using tetra(LRRLSLG) as substrate by filter binding assay; method in brief: as §1
T2 sequence (whole entry): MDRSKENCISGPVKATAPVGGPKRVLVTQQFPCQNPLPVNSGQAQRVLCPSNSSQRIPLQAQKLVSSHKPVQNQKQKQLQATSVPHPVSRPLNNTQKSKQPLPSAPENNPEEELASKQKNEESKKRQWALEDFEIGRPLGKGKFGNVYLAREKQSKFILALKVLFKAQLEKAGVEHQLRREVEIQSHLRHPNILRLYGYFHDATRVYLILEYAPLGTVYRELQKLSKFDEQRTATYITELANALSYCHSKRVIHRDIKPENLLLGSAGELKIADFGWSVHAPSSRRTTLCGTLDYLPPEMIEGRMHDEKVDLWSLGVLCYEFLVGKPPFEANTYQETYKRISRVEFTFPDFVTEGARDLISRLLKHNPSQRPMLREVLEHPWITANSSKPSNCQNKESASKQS

[18] = tested on: SF-295; assay: Growth inhibition of human SF295 cells incubated for 48 hrs by sulforhodamine B assay; assay type: functional, cell-based
[19] = target: T1, Insulin-like growth factor 1 receptor; assay: Inhibition of IGF1R in human PANC1 cells assessed as reduction in Akt phosphorylation at Ser473 residue after 24 hrs by immunoblot analysis; assay type: cell-based
Method in brief: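 Cells in their medium with 10% FBS exposed to rising concentrations for 24 h; whole-cell lysates immunoblotted for p-Akt (S473) and total Akt; PI3K inhibitor at 10 μM as positive control.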

[20] = target: Glycogen synthase kinase-3 beta (Homo sapiens, UniProt P49841); assay: Inhibition of human N-terminal GST/His6-tagged GSK3beta (M1 to T420 residues) expressed in baculovirus infected sf9 cells at 1 uM using RBER-IRStide as substrate by filter binding assay; method in brief: as §1
[21] = tested on: NCI-H522; assay: Growth inhibition of human NCI-H522 cells incubated for 48 hrs by sulforhodamine B assay; assay type: functional, cell-based
[22] = tested on: SK-MEL-5; assay: Growth inhibition of human SK-MEL-5 cells incubated for 48 hrs by sulforhodamine B assay; assay type: functional, cell-based
[23] = tested on: PC-3; assay: Growth inhibition of human PC3 cells incubated for 48 hrs by sulforhodamine B assay; assay type: functional, cell-based
[24] = tested on: SF-268; assay: Growth inhibition of human SF268 cells incubated for 48 hrs by sulforhodamine B assay; assay type: functional, cell-based
[25] = tested on: CCRF-CEM; assay: Growth inhibition of human CCRF-CEM cells incubated for 48 hrs by sulforhodamine B assay; assay type: functional, cell-based
[26] = tested on: COLO 205; assay: Growth inhibition of human COLO205 cells incubated for 48 hrs by sulforhodamine B assay; assay type: functional, cell-based
[27] = tested on: IGROV-1; assay: Growth inhibition of human IGROV1 cells incubated for 48 hrs by sulforhodamine B assay; assay type: functional, cell-based
[28] = tested on: SN12C; assay: Growth inhibition of human SN12C cells incubated for 48 hrs by sulforhodamine B assay; assay type: functional, cell-based
[29] = target: T1, Insulin-like growth factor 1 receptor; assay: Inhibition of IGF1R phosphorylation at Tyr1161 residue in human MCF7 cells at 1 uM after 1 hr by Hoechst 33258 staining based immunohistochemical analysis; assay type: cell-based
Method in brief: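 MCF7 treated 1 h (test agent 1 μM; PI3K inhibitor 10 μM; 0.1% DMSO mock), fixed in 4% PFA 15 min, permeabilised/blocked, anti-p-IGF-1R Y1161 (1:200) overnight at 4 °C, Alexa 594 secondary 1 h, nuclei with Hoechst 33258 (1 μg/mL).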

CN1CCN(CCO/N=C2/C(=C3/C(=O)Nc4ccccc43)Nc3ccccc32)CC1
Activity [1]: Active | growth inhibition (GI) [2]: Active | inhibition [3]: inactive | inhibition [4]: inactive | growth inhibition (GI) [5]: Active | growth inhibition (GI) [6]: Active | growth inhibition (GI) [7]: Active | inhibition [8]: inactive | inhibition [9]: inactive | Activity [10]: 30% | inhibition [11]: inactive | growth inhibition (GI) [12]: Active | growth inhibition (GI) [13]: Active | growth inhibition (GI) [14]: Active | growth inhibition (GI) [15]: Active | growth inhibition (GI) [16]: Active | inhibition [17]: inactive | growth inhibition (GI) [18]: Active | inhibition [19]: Dose-dependent effect | inhibition [20]: inactive | growth inhibition (GI) [21]: Active | growth inhibition (GI) [22]: Active | growth inhibition (GI) [23]: Active | growth inhibition (GI) [24]: Active | growth inhibition (GI) [25]: Active | growth inhibition (GI) [26]: Active | growth inhibition (GI) [27]: Active | growth inhibition (GI) [28]: Active | inhibition [29]: Active
